Data reported in ChEMBL document CHEMBL1152744, “Select pyrimidinones inhibit the propagation of the malarial parasite, Plasmodium falciparum” (Bioorg Med Chem, 2009).

Tests used:
[1] = Cytotoxicity against human HepG2 cells; assay type: cell-based
In short: (§1)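 GI50 measured in HepG2 hepatocellular carcinoma and WI-38 embryonic diploid lung cells, calculated relative to a DMSO (negative) control.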

[2] = biological target: Heat shock protein SSA1 (Saccharomyces cerevisiae S288c) (UniProt P10591); assay: Inhibition of Saccharomyces cerevisiae Ssa1 ATPase activity assessed as residual enzyme activity at 300 uM relative to control
In short: (§2)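 Steady-state ATPase assay with P. falciparum Hsp70, yeast Ssa1 or human Hsp70. Compound at 300 μM final; activity standardized to an equal volume of DMSO, set to 1. Values are means of 6 independent experiments, ±SD where shown.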

[3] = system: Plasmodium falciparum; assay: Effect on Plasmodium falciparum Hsp70 ATPase activity assessed as fold change in Kcat at 100 uM relative to control
In short: (§3)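 Single-turnover ATPase assay measuring kCAT of recombinant P. falciparum Hsp70 (E. coli Rosetta 2, Ni-chelate then Q-Sepharose purified), yeast Ssa1, or human HSPA1A (E. coli-expressed, untagged or His6). Optional J-domain partners: Hlj1 1.1 μM; Ydj1 0.045 μM with Ssa1, 0.9 μM with Pf or human Hsp70. Compound at 100 μM final; activity expressed as a fraction of the DMSO-only reaction under the same conditions, set to 1.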

[4] = Cytotoxicity against human WI38 cells; assay type: cell-based, WI-38; in short: as §1
[5] = biological target: Heat shock 70 kDa protein 1A (Homo sapiens) (UniProt P0DMV8); assay: Effect on human HSPA1A ATPase activity assessed as fold change in Kcat at 100 uM relative to control; in short: as §3
[6] = biological target: Heat shock protein SSA1 (Saccharomyces cerevisiae S288c) (UniProt P10591); assay: Effect on Saccharomyces cerevisiae Ssa1 ATPase activity assessed as fold change in Kcat at 100 uM in presence of J-domain containing yeast Ydj1 co-chaperone relative to control; in short: as §3
[7] = biological target: Heat shock 70 kDa protein 1A (Homo sapiens) (UniProt P0DMV8); assay: Effect on human HSPA1A ATPase activity assessed as fold change in Kcat at 100 uM in presence of J-domain containing Hdj1 co-chaperone relative to control
[8] = system: Plasmodium falciparum; assay: Effect on Plasmodium falciparum Hsp70 ATPase activity assessed as fold change in Kcat at 100 uM in presence of J-domain containing yeast HlJ1 co-chaperone relative to control; in short: as §3
[9] = biological target: Heat shock 70 kDa protein 1A (Homo sapiens) (UniProt P0DMV8); assay: Effect on human HSPA1A ATPase activity assessed as fold change in Kcat at 100 uM presence of J-domain containing yeast Ydj1 co-chaperone relative to control; in short: as §3
[10] = biological target: Heat shock protein SSA1 (Saccharomyces cerevisiae S288c) (UniProt P10591); assay: Effect on Saccharomyces cerevisiae Ssa1 ATPase activity assessed as fold change at 100 uM in Kcat relative to control; in short: as §3
[11] = biological target: Heat shock protein SSA1 (Saccharomyces cerevisiae) (UniProt P10591); assay: Effect on yeast Hsp70 Ssa1 ATPase activity assessed as fold change in Kcat at 100 uM relative to control
[12] = system: Plasmodium falciparum; assay: Antimalarial activity against chloroquine-resistant Plasmodium falciparum Dd2 infected human erythrocytes at 5 uM after 72 hrs as inhibition of [3H]hypoxanthine uptake; assay type: functional
In short: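 Single-point screen of Dd2 asexual blood stages in human red cells at final concentrations of 1 μM and 5 μM, with 72 h drug exposure and [3H]hypoxanthine pulse over the final 24 h. Read-out was percent inhibition of label uptake. Compounds giving >50% inhibition at 5 μM were re-screened.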

[13] = system: Plasmodium falciparum; assay: Antimalarial activity against chloroquine-resistant Plasmodium falciparum Dd2 infected human erythrocytes after 72 hrs by [3H]hypoxanthine uptake; assay type: functional, organism-based
In short: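 Asexual blood-stage P. falciparum Dd2 (chloroquine-resistant) in human erythrocytes, exposed to compound for 72 h, with [3H]hypoxanthine added for the last 24 h. Dose-response series were run, and IC50 was calculated by linear regression on the linear portions of plotted uptake values. Chloroquine was included as an internal control.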

[14] = biological target: Heat shock 70 kDa protein (Plasmodium falciparum) (UniProt P11144); assay: Inhibition of Plasmodium falciparum Hsp70 ATPase activity assessed as residual enzyme activity at 300 uM relative to control; in short: as §2
[15] = biological target: Heat shock protein SSA1 (Saccharomyces cerevisiae S288c) (UniProt P10591); assay: Effect on Saccharomyces cerevisiae Ssa1 ATPase activity assessed as fold change in Kcat at 100 uM in presence of J-domain containing yeast HlJ1 co-chaperone relative to control; in short: as §3
[16] = biological target: Heat shock 70 kDa protein 1A (Homo sapiens) (UniProt P0DMV8); assay: Inhibition of human HSPA1A ATPase activity assessed as residual enzyme activity at 300 uM relative to control; in short: as §2
[17] = biological target: Heat shock 70 kDa protein 1A (Homo sapiens) (UniProt P0DMV8); assay: Inhibition of human Hsp70 ATPase activity assessed as reduction of rate of ATP hydrolysis; set-up: scale not given: the % may be the effect or the level left

Sequence of Heat shock 70 kDa protein 1A (Homo sapiens) (P0DMV8 2-641 limits assumed): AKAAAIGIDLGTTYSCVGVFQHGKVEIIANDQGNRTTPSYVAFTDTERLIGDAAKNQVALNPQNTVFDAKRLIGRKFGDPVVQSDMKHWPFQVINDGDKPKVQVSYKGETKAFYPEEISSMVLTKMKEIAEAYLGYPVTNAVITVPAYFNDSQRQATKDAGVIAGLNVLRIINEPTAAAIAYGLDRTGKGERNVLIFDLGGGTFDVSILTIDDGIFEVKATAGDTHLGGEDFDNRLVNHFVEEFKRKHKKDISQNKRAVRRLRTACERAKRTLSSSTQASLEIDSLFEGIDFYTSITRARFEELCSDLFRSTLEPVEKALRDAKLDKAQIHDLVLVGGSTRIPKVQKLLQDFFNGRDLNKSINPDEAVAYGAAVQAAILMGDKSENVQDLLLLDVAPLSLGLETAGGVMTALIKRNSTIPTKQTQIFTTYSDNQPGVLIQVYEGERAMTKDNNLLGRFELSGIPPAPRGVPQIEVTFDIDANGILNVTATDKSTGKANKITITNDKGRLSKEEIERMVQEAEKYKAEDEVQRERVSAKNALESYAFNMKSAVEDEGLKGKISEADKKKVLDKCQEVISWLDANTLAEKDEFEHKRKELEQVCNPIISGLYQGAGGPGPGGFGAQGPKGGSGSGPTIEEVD
Sequence of Heat shock protein SSA1 (Saccharomyces cerevisiae S288c) (P10591 whole entry): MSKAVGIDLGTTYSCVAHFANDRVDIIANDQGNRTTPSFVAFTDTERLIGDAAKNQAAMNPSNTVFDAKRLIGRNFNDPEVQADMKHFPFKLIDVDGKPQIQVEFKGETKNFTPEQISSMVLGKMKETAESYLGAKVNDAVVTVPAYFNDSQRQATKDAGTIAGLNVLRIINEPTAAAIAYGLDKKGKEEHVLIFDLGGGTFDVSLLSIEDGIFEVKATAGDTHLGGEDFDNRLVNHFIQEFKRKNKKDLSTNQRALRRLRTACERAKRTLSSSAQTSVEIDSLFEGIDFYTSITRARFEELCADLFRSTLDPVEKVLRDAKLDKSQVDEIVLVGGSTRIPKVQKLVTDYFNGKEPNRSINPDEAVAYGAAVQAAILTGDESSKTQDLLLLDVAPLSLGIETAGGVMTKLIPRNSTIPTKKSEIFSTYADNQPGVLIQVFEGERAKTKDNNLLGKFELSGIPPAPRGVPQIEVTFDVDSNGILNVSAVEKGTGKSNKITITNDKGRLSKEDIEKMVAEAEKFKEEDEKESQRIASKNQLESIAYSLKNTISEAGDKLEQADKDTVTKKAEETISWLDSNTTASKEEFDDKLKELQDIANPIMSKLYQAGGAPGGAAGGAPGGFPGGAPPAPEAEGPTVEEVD
Sequence of Heat shock 70 kDa protein (Plasmodium falciparum) (P11144 whole entry): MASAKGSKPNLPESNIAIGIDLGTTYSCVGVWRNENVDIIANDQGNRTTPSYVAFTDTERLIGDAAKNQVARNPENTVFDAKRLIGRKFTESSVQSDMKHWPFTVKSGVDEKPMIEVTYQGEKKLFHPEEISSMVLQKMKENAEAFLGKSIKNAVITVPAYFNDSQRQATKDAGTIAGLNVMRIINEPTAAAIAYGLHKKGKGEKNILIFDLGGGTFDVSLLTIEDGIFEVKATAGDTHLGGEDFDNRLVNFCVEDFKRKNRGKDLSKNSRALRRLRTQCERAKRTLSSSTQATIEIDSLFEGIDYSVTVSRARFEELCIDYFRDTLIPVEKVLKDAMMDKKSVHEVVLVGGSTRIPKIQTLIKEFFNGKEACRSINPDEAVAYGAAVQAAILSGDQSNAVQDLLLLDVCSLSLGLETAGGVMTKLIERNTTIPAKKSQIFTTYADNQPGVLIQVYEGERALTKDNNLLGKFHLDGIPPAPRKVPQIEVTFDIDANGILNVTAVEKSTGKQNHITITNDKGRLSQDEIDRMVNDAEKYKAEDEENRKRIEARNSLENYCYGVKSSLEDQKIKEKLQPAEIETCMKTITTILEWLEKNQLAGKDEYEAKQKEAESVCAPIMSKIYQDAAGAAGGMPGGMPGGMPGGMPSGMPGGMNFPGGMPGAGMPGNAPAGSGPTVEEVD

Row | SMILES | GI50 [1] | fold change (FC) [2] | fold change (FC) [3] | GI50 [4] | fold change (FC) [5] | fold change (FC) [6] | fold change (FC) [7] | fold change (FC) [8] | fold change (FC) [9] | fold change (FC) [10] | fold change (FC) [11] | inhibition at 5 µM [12] | IC50 [13] | fold change (FC) [14] | fold change (FC) [15] | fold change (FC) [16] | Activity [17]
1 | CC1=C(C(=O)OCc2ccccc2)C(c2ccc([N+](=O)[O-])cc2)NC(=O)N1CCCC(=O)N(CCN1CCOCC1)C(C(=O)NC(C)(C)C)c1ccc(-c2ccccc2)cc1 (configuration not stated) | > 10 µM | 0.75 | 2.2 | > 10 µM | 2 | -1.5 | 2.9 | 1.4 | -1.1 | 1.2 | 1.2 | > 50% | 0.8 µM | 0.72 | 1 | 0.82 | 
2 | COC(=O)c1cc(-c2ccccc2)n(CCNC(=O)CCCCCN2C(=O)NC(c3ccc(-c4ccccc4)cc3)C(C(=O)OCc3ccccc3)=C2C)c1C (configuration not stated) | > 10 µM | 1.2 | 2.7 | > 10 µM | 3.5 | -1.7 | 5.3 | -1.1 | 1.5 | 13.3 |  | > 50% | 0.05 µM | 1.01 | -6.5 | 0.72 | 30%
3 | CC(=O)O[C@H]1C(=O)[C@@]2(C)[C@H]([C@H](OC(=O)c3ccccc3)[C@]3(O)C[C@H](OC(=O)[C@H](O)[C@@H](NC(=O)c4ccccc4)c4ccccc4)C(C)=C1C3(C)C)[C@]1(OC(C)=O)CO[C@@H]1C[C@@H]2O [PACLITAXEL] | 0.001 µM |  |  | 0.0137 µM |  |  |  |  |  |  |  |  |  |  |  |  | 
4 | COC(=O)C1=C(Cc2ccccc2)NC(=O)NC1c1ccc2ccccc2c1 (configuration not stated) | > 10 µM | 1.2 | 1.4 | > 10 µM | 1.3 | -1.3 | 2.5 | -1.2 | -1.2 | 2 | 2 | > 50% | 0.3 µM | 1 | -1.2 | 0.7 | 30%
5 | CCOC(=O)C1=C(C)N(Cc2ccccc2)C(=O)NC1c1ccccc1OS(=O)(=O)c1ccccc1[N+](=O)[O-] (configuration not stated) | > 10 µM | 1.1 | 6.5 | > 10 µM | 3.6 | -1.3 | 3.5 | 1.4 | -1.2 | 2.1 | 2.1 | > 50% | 0.1 µM | 0.99 | 1 | 0.74 | 30%
6 | CCOC(=O)C1=C(C)N(CCCCCC(=O)O)C(=O)NC1c1cccc([N+](=O)[O-])c1 (configuration not stated) | > 10 µM | 0.93 | 1.8 | > 10 µM | 1.4 | 1.1 | 1.1 | -1.1 | -1.3 | 1.3 | 1.3 | > 50% | 1.6 µM | 1.01 | 1 | 0.85 | 
7 | CCCCCCN(C(=O)CCCCCN1C(=O)NC(c2ccc(-c3ccccc3)cc2)C(C(=O)OCc2ccccc2)=C1C)C(C(=O)NCCCC)C1CCCCC1 (configuration not stated) | > 10 µM | 0.97 | 2.9 | > 10 µM | 2.3 | -1.3 | 2.8 | -1.5 | 1.1 | -1.7 | -1.7 | > 50% | 1.1 µM | 0.74 | 1.2 | 0.95 | 
8 | CCOC(=O)C1=C(C)N(CCCC(=O)NCCn2c(-c3ccccc3)cc(C(=O)OC)c2C)C(=O)NC1c1ccc([N+](=O)[O-])cc1 (configuration not stated) | > 10 µM | 0.89 | 3.7 | > 10 µM | 2 | -1.6 | 4.3 | 1.5 | -1.2 | -1.3 | -1.3 | > 50% | 0.03 µM | 1.02 | -1.6 | 0.8 | 
9 | CCCCN1C(=O)NC(c2ccc(OC)cc2)C(C(=O)OCc2ccccc2)=C1C (configuration not stated) | > 10 µM | 0.95 | 7.2 | > 10 µM | 4.5 | -1.1 | 4.5 | -1.1 | 1.1 | 2.3 |  | > 50% | 0.2 µM | 0.92 | 1 | 0.8 | 
10 | CCCCNC(=O)C(c1ccc(-c2ccccc2)cc1)N(CCN1CCOCC1)C(=O)CCCCCN1C(=O)NC(c2ccc([N+](=O)[O-])cc2)C(C(=O)OCc2ccccc2)=C1C (configuration not stated) | > 10 µM | 1 | 2.3 | > 10 µM | 1 | -2.6 | 4.7 | -1.3 | 1 | -1.6 | -1.6 | > 50% | 0.2 µM | 0.73 | -1.1 | 0.74 | 
